RGS4 inh = RGS4 inhibitors, primary screen, cell-based, HEK293 M3R inducible RGS4, calcium flux. AID 463165, 2010. Fluo-4 calcium flux; active compounds read high; triggered by carbachol at its EC20. 0.45% of 310,000 active. B-score at 10 µM. Regulator of G-protein signaling 4 (Homo sapiens), P49798;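 active means B-score, a plate-corrected calcium signal, over three deviations above library mean, with baseline fluorescence within five deviations of library mean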;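 further: RGS4 expression induced by doxycycline in cells with stable M3 receptor; B-score is computed from the integrated fluorescence ratio over baseline after carbachol; higher B-score means a larger calcium signal and so more RGS4 inhibition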
Target sequence (P49798 whole entry, looked up): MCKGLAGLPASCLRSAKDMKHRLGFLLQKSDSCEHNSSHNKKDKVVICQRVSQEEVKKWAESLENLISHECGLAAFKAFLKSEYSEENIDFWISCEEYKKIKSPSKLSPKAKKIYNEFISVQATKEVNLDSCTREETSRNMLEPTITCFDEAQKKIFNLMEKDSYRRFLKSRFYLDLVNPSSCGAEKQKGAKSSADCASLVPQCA
RGS4 pot = RGS4 potentiators or activators, primary screen, cell-based, HEK293 M3R inducible RGS4, calcium flux. carbachol calcium flux Fluo4; active compounds read low. B-score at 10 µM. 0.92% of 310,000 active. AID 463111, 2010;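 active means B-score of the integrated calcium signal more than 4 SD below the library mean, with starting fluorescence not abnormally high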;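 further: negative B-score means reduced calcium response which marks RGS4 activation or potentiation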
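test system = M3R-expressing HEK293 line, RGS4 induced by doxycycline | probe or stimulus = carbachol at ECmax as muscarinic agonist stimulus | timing = dye loading 30 min 37 °C, buffer rest 30 min RT | signal = calcium dye Fluo4 fluorescence | evaluation = B score from integrated fluorescence ratio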
MrgX1 antag = antagonists of human MrgX1 receptor, primary screen, HEK293 cells, Fluo-4 calcium flux; BAM8-22 antagonism; active compounds read low; 1.3% of 310,000 active; Mas-related G-protein coupled receptor member X1 (Homo sapiens), Q96LB2; AID 588676, 2011; B-score at 10 µM;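 active means calcium-response B-score plate-corrected more than 3 library SD below zero, starting fluorescence within 5 deviations, no agonist response on first addition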;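 further: peak minus trough fluorescence over baseline after final BAM8-22 challenge near maximal dose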
Target sequence (Q96LB2 whole entry, looked up): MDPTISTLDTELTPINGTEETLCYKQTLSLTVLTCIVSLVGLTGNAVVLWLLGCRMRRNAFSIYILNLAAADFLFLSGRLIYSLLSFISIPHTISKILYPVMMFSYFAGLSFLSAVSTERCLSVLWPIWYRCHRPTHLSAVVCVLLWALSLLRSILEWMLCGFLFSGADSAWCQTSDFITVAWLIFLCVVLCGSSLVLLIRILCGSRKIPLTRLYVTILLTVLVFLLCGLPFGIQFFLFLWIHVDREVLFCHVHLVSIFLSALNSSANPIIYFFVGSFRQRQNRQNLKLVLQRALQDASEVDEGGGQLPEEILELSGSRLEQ
MrgX1 agonist = agonists of human MrgX1 receptor, primary screen, HEK293 cells, Fluo-4 calcium flux; 0.44% of 310,000 active; B-score at 10 µM; AID 588627, 2011; Fluo-4 calcium fluorescence, agonist mode; active compounds read high; Mas-related G-protein coupled receptor member X1 (Homo sapiens), Q96LB2;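 active means calcium response B-score plate-corrected fluorescence ratio at least 3 library SD, with starting fluorescence B-score inside 5 SD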
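Test system: Stable human MrgX1 HEK293 cell line | Schedule: Overnight plating before 1 h dye loading | Read-out basis: Baseline-normalised fluorescence change ratio, B-scored | Detection: Kinetic calcium dye fluorescence, Fluo-4 NW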
MrgX1 PAM = positive allosteric modulators of MrgX1, primary screen, HEK293 cells, Fluo-4 calcium flux; FDSS; active compounds read high; B-score at 10 µM; 0.63% of 310,000 active; AID 588675, 2011;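 active means plate-corrected calcium response at least 3 library SD above typical, normal starting fluorescence, not activating the receptor alone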;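 further: compound read alongside a low EC10 to EC30 dose of BAM8-22 agonist; peak minus trough fluorescence over baseline measured at the second addition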
* marks the source's active call; other numbers are inactive results; i = inactive. Hits are enriched below; roughly 3.5% of the tested compounds scored in any of these assays.

SMILES | RGS4 inh | RGS4 pot | MrgX1 antag | MrgX1 agonist | MrgX1 PAM
C=C(C)Cn1c(-c2cccc([N+](=O)[O-])c2)n[nH]c1=S | i | i | -4.8* | i | i
CCCC(=O)N1CCN(c2ccc(NC(=O)c3cc4ccccc4o3)cc2Cl)CC1 | i | -8.6* | i | i | i
O=C(CNC(=S)N(Cc1ccccc1Cl)C1CCCC1)NCCN1CCOCC1 | i | i | i | i | i
CCOC(=O)c1ccc(-c2ccc3c(=O)c4ccccc4n(C)c3c2)cc1F | i | i | i | i | i
Cc1cc(NC(=O)c2c([N+](=O)[O-])c(C)nn2C)no1 | i | i | -5* | i | i
COc1cc([N+](=O)[O-])cc(/C=C2/SC(=S)N(Cc3ccccc3)C2=O)c1O | i | -7.6* | i | 43* | i
Cc1c(CCOC(=O)CC23CC4CC(CC(C4)C2)C3)sc[n+]1Cc1ccccc1 | i | -7.7* | i | i | i
COC(=O)CS(=O)(=O)c1nnc([C@H](Cc2ccccc2)NC(=O)OC(C)(C)C)o1 | i | i | i | 30* | i
CCOP(=O)(OCC)C(NC(=O)Nc1ccccc1)c1ccccc1 (configuration not stated) | i | i | -4.8* | i | i
CCC1CN(C(=O)N2CCC(C(=O)Nc3ccccc3OC)CC2)c2ccccc2O1 (configuration not stated) | i | i | i | i | i
Cc1ccc(N(CC(=O)N2CCN(c3ccc(F)cc3)CC2)S(=O)(=O)c2c(C)noc2C)cc1 | i | i | i | i | i
CCOC(=O)C1=NN(C(=O)c2cccc(Br)c2)C(O)(C(C)(C)C)C1 (configuration not stated) | i | i | i | 96* | i
COCCn1c(-c2ccccc2)nc2oc3cc(OC)ccc3c(=O)c2c1=O | i | i | i | i | i
O=C(O)[C@@H]1Cc2ccccc2N1 | i | i | i | i | i
Cc1ccc(-n2ncc3c(=O)n(CC(=O)N(C(C)C)C(C)C)cnc32)cc1 | i | i | i | i | i
COc1ccc(C(=O)Nc2c(N)nc(SCC(=O)Nc3ccc(NC(C)=O)cc3)[nH]c2=O)cc1 | i | i | -4.9* | i | i
NS(=O)(=O)c1ccc(O)c(NC(=O)c2ccc([N+](=O)[O-])cc2)c1 | i | i | i | i | i
CC1=CC(=O)C(C(C)C)=C/C1=N\OC(=O)c1cccc2nc(C)oc12 | i | i | -5* | i | i
CC1CCN(CCCCOc2ccc(C(=O)c3ccccc3)cc2)CC1 | i | -9.6* | i | i | i
CCOc1ccc(NC(=O)CC(NCc2ccccn2)C(=O)O)cc1 (configuration not stated) | i | i | i | i | i
CC(=O)N1c2ccc(S(=O)(=O)N(C)CC(=O)NCc3ccc(C)cc3)cc2CC1C (configuration not stated) | i | i | i | i | i
CCOC(=O)C1=NN(C(=O)c2ccco2)C2(CC2)C1 | i | i | i | i | i
CCc1ccc(C2C(C#N)=C(N)SC(N)=C2C#N)s1 | i | i | -6.1* | i | i
Cc1ccc2cc(C=O)c(Cl)nc2c1 | i | i | i | i | 7.3*
COc1cccc(NC2=C(NCCO)C(=O)c3ccccc3C2=O)c1 | i | i | i | i | i
SMILES | RGS4 inh | RGS4 pot | MrgX1 antag | MrgX1 agonist | MrgX1 PAM
Cc1ccc(C)c(N2CCN(C(=O)c3ccc(CS(=O)Cc4cccc(Cl)c4)o3)CC2)c1 (configuration not stated) | i | -8.7* | i | i | i
CC(C)c1nc(CNC(=O)C2CCC(=O)N(CCc3cccc(F)c3)C2)cs1 (configuration not stated) | i | i | i | i | i
Cn1c(SCC(=O)Nc2ccc(C(N)=O)cc2)nc2c(c1=O)SCC2 | i | i | i | i | i
COc1ccc(CN2CCNC(=O)C2CC(=O)N(C)C2CCOCC2)c(F)c1 (configuration not stated) | i | i | i | i | i
Cc1cc(C)c2nc(-c3ccncc3)cc(C(=O)N3CCN(Cc4ccccc4Cl)CC3)c2c1 | i | -7.4* | i | i | i
CCCCN(CC)CCCNC(=O)C1CCN(c2ncnc3c2sc2cccc(F)c23)CC1 | i | -7.1* | i | i | i
COc1ccc(-c2csc3ncnc(N4CCN(S(=O)(=O)c5ccc(C(C)=O)cc5)CC4)c23)cc1 | i | -7* | i | i | i
O=C(O)CSCC(=O)N(Cc1ccccc1)c1nc(-c2ccccc2)c(-c2ccccc2)s1 | i | i | -4.7* | i | i
O=C(NC1=NCCS1)c1cc(-c2cccc(Br)c2)nc2ccccc12 | i | i | i | i | i
CCN(CC)CCNC(=O)C(Oc1ccccc1)Oc1ccccc1 | i | i | i | i | i
N#Cc1ccccc1Cn1cc(C#N)c2ccccc21 | i | i | i | i | i
COc1cc(/C=C2\C(=N)N3N=C(S(C)(=O)=O)SC3=NC2=O)ccc1OCCOc1ccc(C)cc1 | i | -7.2* | i | i | i
COc1ccc(/C=N/OCC(=O)Nc2ccc3c(c2)OCO3)c(OC)c1 | i | i | i | i | i
CCC1CCCCN1C(=O)CSc1nnc(CNC(=O)c2c(F)cccc2Cl)o1 (configuration not stated) | i | i | i | i | i
CC(C)C1OC2c3cccc4cccc(c34)C2N1c1ccccc1 (configuration not stated) | i | i | i | 39* | i
COc1cc2c(cc1OC)C(c1ccc(Br)cc1)N(C(=O)c1ccccc1C(=O)O)CC2 (configuration not stated) | i | i | i | i | i
N#C/C(=C\c1ccc(-c2ccccc2C(=O)O)o1)c1nc2ccccc2[nH]1 | i | i | i | 27* | i
O=C1/C(=C\c2cc(Br)cc(Br)c2O)SC(=S)N1Cc1ccccc1 | i | i | -6.1* | i | i
CCCCOc1ccc(C(O)(CC)CCN2CCOCC2)cc1 (configuration not stated) | i | i | -6.3* | i | i
O=C(CCS(=O)(=O)c1ccc(Br)cc1)NCCC1=CCCCC1 | i | i | i | i | i
